# Calls of active or inactive are those of the source.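 The calls were made as follows, unless noted: active = viability at or below 10% of carrier control in both of two separate runs; inconclusive = viability at or below 10% in only one of the two runs; inactive = the rest.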
# Columns and labels:
# [1] = reducers of endogenous Her2 protein level, primary screen, SKBR3 breast tumor cells, AlphaScreen, ATP viability (AID 461;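 active = Her2 level under about 52% in both replicate screens, with viability over 70% of control, limit read from the data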;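 as to Her2 level: lower value means less Her2 protein in the cells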;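 as to viability: percent of carrier control wells set as 100% viability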); details: 18-24 h, measured here: SKBR3 viability, ATP luminescence, at 10 µM
# [2] = target: Receptor tyrosine-protein kinase erbB-2 (Homo sapiens) (UniProt P04626); assay: as above; details: 18-24 h, at 10 µM, stronger effect = lower value
# Sequence of Receptor tyrosine-protein kinase erbB-2 (Homo sapiens) (P04626 whole entry, looked up): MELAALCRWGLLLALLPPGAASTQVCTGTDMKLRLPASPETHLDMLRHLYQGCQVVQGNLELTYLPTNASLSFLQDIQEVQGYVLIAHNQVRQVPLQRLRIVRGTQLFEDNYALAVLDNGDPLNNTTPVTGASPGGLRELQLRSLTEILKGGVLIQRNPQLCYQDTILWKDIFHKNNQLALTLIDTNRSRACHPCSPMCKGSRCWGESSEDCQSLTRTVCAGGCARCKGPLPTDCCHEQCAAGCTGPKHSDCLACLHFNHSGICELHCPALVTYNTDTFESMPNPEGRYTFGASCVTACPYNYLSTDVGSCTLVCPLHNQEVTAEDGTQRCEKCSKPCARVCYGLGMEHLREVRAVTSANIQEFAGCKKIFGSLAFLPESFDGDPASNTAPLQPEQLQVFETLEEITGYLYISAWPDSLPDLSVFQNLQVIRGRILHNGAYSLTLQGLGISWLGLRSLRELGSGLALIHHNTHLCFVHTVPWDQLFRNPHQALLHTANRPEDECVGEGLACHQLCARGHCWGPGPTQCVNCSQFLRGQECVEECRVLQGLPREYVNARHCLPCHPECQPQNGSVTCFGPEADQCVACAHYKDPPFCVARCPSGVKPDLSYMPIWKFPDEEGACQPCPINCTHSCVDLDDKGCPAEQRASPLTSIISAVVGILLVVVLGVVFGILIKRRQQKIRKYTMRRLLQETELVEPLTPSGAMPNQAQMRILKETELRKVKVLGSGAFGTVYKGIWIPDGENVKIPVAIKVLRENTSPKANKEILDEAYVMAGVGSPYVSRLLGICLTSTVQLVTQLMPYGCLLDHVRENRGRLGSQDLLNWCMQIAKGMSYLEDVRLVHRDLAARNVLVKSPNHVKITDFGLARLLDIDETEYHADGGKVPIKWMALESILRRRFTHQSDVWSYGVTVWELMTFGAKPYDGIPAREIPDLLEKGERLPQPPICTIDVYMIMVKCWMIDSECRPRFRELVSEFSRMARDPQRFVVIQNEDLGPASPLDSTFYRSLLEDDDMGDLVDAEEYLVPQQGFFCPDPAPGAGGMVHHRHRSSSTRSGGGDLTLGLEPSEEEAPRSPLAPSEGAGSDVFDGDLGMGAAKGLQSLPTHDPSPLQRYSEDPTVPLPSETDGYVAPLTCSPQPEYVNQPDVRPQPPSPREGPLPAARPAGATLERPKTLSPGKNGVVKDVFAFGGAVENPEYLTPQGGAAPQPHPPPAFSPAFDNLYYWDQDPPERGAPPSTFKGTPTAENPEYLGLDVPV
# [3] = SK-BR-3 cell growth inhibitors, pilot screen, 24 h, human (AID 572); details: SK-BR-3 viability, CellTiter-Glo luminescence, at 10 µM, stronger effect = lower value;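 also: compound exposure lasted between 18 and 24 h rather than exactly 24 h; 100% = carrier-treated control wells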
# [4] = HUVEC growth inhibition – cell-based, human, primary screen (AID 575;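 active = viability at or below 30% in both replicate assays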;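 also: 100% = median of untreated cell wells with 0.1% DMSO on each plate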); details: HUVEC proliferation, CellTiter-Glo luminescence, 72 h; at 10 µM; stronger effect = lower value
# How it was run: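 Test system: primary human umbilical vein endothelial cells. Quantity: 1250 cells/well. Compound: single 10 µM dose, 0.1% DMSO, from 5x medium stock. Timing: 72 h treatment at 37 °C. Detection: ATP-based CellTiter-Glo luminescent read. Benchmarks: vehicle and MePR control wells. Format: 384-well plates coated with collagen.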
# [5] = growth inhibitors of H69AR lung tumor, primary screen, human, duplicate replicates (AID 580;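 active = viability at or under a set limit in both replicates, limit being median viability minus 3 SD, cut at about 48% in these data, passing the limit was not always enough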;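 also: 100% = mean luminescence of untreated wells and 0% = no signal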); details: H69AR lung tumor cells viability, ATP luminescence, 72 h; at 10 µM; stronger effect = lower value
# [6] = reversal of MRP1-mediated doxorubicin resistance, pilot screen, H69AR cells, doxorubicin co-treatment (AID 601;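 active = viability loss from added drug above about 55%, and viability with drug at most 40%, in both replicates, limit read from the data, passing the limit was not always enough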); details: CellTiter-Glo, 72 h, at 10 µM; for differential viability (reversal): stronger effect = higher value
# [7] = 384-well plate pilot, post-Golgi transport modulator project, inhibition of yeast transport mutant growth (AID 636; in the data active = inhibition above about 31%); details: absorbance 615 nm, about 18 h, stronger effect = higher value
# [8] = growth suppression of yeast trafficking mutant, preliminary HTS, modulators of trafficking downstream of Golgi apparatus project, 1536-format plate, OD 615 nm (AID 637; in the data active = inhibition above about 30%); details: yeast transport mutant growth, absorbance 615 nm, 18 h; stronger effect = higher value
# [9] = H69AR cells + 2 uM doxorubicin, measured here: viability with 2 uM doxorubicin, stronger effect = lower value
# [10] = H69AR cells, compound alone cytotoxicity
Structure (SMILES),viability [1] [%],Her2 level [2],viability [3],viability [4],viability [5],differential viability (reversal) ([6]; H69AR cells + 2 uM doxorubicin),"viability [6, 9] [%]","viability [6, 10] [%]",inhibition [7],inhibition [8]
COc1cccc(Oc2cn[nH]c2-c2ccc(O)cc2O)c1,104,122% (inactive),104% (inactive),65.9% (inactive),89.5% (inactive),-8.96% (inactive),98.4,89.5,0.26% (inactive),-5% (inactive)
COc1ccccc1NC(=O)C1CC(=O)N(c2ccc(F)cc2)C1 (stereo not given),99,144% (inactive),99% (inactive),109% (inactive),97.3% (inactive),8.91% (inactive),88.4,97.3,0.53% (inactive),19.2% (inactive)
O=C(/C=C1\NC2(CCCC2)Cc2ccccc21)N1CCOCC1,101,85% (inactive),101% (inactive),98.2% (inactive),102% (inactive),17.3% (inactive),85,102,-7.12% (inactive),-3.49% (inactive)
O=C(OCc1cc2ccccc2[nH]c1=O)c1ccco1,106,114% (inactive),106% (inactive),95.9% (inactive),100% (inactive),6.74% (inactive),93.3,100,-1.43% (inactive),-6.67% (inactive)
CC(=O)Oc1ccc(CCC(C)OC(C)=O)cc1 (stereo not given),101,92% (inactive),101% (inactive),93.2% (inactive),99.7% (inactive),2.78% (inactive),96.9,99.7,-6.13% (inactive),-1.13% (inactive)
Cc1cccn2c(=O)c3cc(C#N)c(=NC(=O)c4cccnc4)n(CC4CCCO4)c3nc12 (stereo not given),92.5,108% (inactive),92.5% (inactive),94.4% (inactive),71.1% (inactive),27% (inactive),44.1,71.1,-1.18% (inactive),-9.35% (inactive)
Cc1cc2ccccn2c1C(=O)c1ccncc1,114,98% (inactive),114% (inactive),106% (inactive),87.9% (inactive),9.15% (inactive),78.8,87.9,-3.77% (inactive),2.22% (inactive)
O=C(CCc1ccccc1)Nc1ccncc1,110,119% (inactive),110% (inactive),103% (inactive),97.8% (inactive),5.17% (inactive),92.6,97.8,0.65% (inactive),-5.33% (inactive)
COc1ccc(C2CC(=O)c3c(C)nc(N4CCN(c5ccccc5)CC4)nc3C2)cc1 (stereo not given),90,88% (inactive),90% (inactive),98.5% (inactive),97.3% (inactive),19% (inactive),78.3,97.3,0.79% (inactive),-5.9% (inactive)
COC(=O)Nc1sc2c(c1C(=O)N1CCOCC1)CCC(C)C2 (stereo not given),89.5,88.5% (inactive),89.5% (inactive),79.7% (inactive),93.9% (inactive),-1.66% (inactive),95.6,93.9,-2.89% (inactive),26% (inactive)
C1CCC2=NCCCN2CC1,122,87.5% (inactive),122% (inactive),100% (inactive),107% (inactive),8.22% (inactive),98.4,107,-7.33% (inactive),-1.9% (inactive)
COc1ccccc1CNS(=O)(=O)c1ccc(NC(C)=O)cc1,94.5,84% (inactive),94.5% (inactive),106% (inactive),92.9% (inactive),-7.69% (inactive),101,92.9,-5.73% (inactive),2.22% (inactive)
CCOC(=O)N1CCN(S(=O)(=O)c2cc(C)c(C)cc2C)CC1,96.5,87% (inactive),96.5% (inactive),104% (inactive),95.3% (inactive),6.04% (inactive),89.3,95.3,-4.34% (inactive),2.22% (inactive)
C=CCSC1=C(C#N)C(c2ccccc2)CC(=O)N1 (stereo not given),106,93.5% (inactive),106% (inactive),114% (inactive),104% (inactive),6.72% (inactive),97.4,104,-1.87% (inactive),-4.35% (inactive)
CCCCNC(=O)CN(C1CCCCC1)S(C)(=O)=O,104,107% (inactive),104% (inactive),101% (inactive),103% (inactive),11% (inactive),92.4,103,-4.47% (inactive),-0.16% (inactive)
COc1ccc(OC)c(NC(=O)CSc2ncccc2C(=O)O)c1,104,98% (inactive),104% (inactive),100% (inactive),104% (inactive),7.42% (inactive),96.4,104,-3.29% (inactive),-3.45% (inactive)

Structure (SMILES),viability [1] [%],Her2 level [2],viability [3],viability [4],viability [5],differential viability (reversal) ([6]; H69AR cells + 2 uM doxorubicin),"viability [6, 9] [%]","viability [6, 10] [%]",inhibition [7],inhibition [8]
CCOC(=O)c1oc2ccccc2c1CSc1nnnn1-c1ccc(C)cc1,94.5,99% (inactive),94.5% (inactive),83.2% (inactive),69.3% (inactive),-18.7% (inactive),88,69.3,2.08% (inactive),-6.98% (inactive)
COC(=O)c1sc2ccccc2c1NC(=O)c1cccs1,97.5,99.5% (inactive),97.5% (inactive),82.1% (inactive),82.1% (inactive),-17.2% (inactive),99.3,82.1,-2.08% (inactive),-5.87% (inactive)
CCOC(=O)c1ccc(NC2OC(=O)c3ccccc32)cc1 (stereo not given),106,93% (inactive),106% (inactive),77.4% (inactive),91.9% (inactive),-3.92% (inactive),95.8,91.9,-6.89% (inactive),6.17% (inactive)
O=C(c1ccccc1-c1ccccc1)N1CCN(c2ccccn2)CC1,69.5,93% (inactive),69.5% (inactive),58.8% (inactive),16% (active),-57.7% (inactive),73.7,16,-6.76% (inactive),-4.75% (inactive)
Cc1ccc(SCc2[nH]nc3c2C(c2ccc(C)o2)C(C#N)=C(N)O3)cc1 (stereo not given),91,88% (inactive),91% (inactive),74.3% (inactive),76.8% (inactive),-5.55% (inactive),82.4,76.8,-7.03% (inactive),2.06% (inactive)
O=C(CCc1nc2ccccc2[nH]1)Nc1ccc2c(c1)OCO2,79,126% (inactive),79% (inactive),48.6% (inactive),90.8% (inactive),-2.33% (inactive),93.1,90.8,0.9% (inactive),-4.33% (inactive)
c1ccc(-c2cn3c4c(sc3n2)CCCC4)cc1,89,76% (inactive),89% (inactive),46% (inactive),39.9% (active),-25.4% (inactive),65.2,39.9,-2.37% (inactive),1.27% (inactive)
N#Cc1c(/N=C/c2ccco2)sc2c1CCC2,99,139% (inactive),99% (inactive),85.2% (inactive),85.7% (inactive),-1.43% (inactive),87.1,85.7,-2.76% (inactive),11.2% (inactive)
Fc1ccc(-n2c(Cc3ccccc3)nnc2SCc2nc(-c3cccs3)no2)cc1,99.5,92.5% (inactive),99.5% (inactive),73.1% (inactive),94.1% (inactive),17.9% (inactive),76.2,94.1,-3.73% (inactive),-0.98% (inactive)
CCN(CC)S(=O)(=O)c1ccc2c(c1)c(=O)c(C(=O)NCCOC)cn2C,88.5,99.5% (inactive),88.5% (inactive),101% (inactive),83.1% (inactive),-12.5% (inactive),95.6,83.1,-5.95% (inactive),-5.5% (inactive)
COc1ccc2c(CC(=O)Nc3nnc(C4CC4)s3)coc2c1,120,81% (inactive),120% (inactive),89.4% (inactive),99.4% (inactive),5.3% (inactive),94.1,99.4,-7.26% (inactive),-1.9% (inactive)
CCCCN(C)CCCNC(=O)CC1Oc2ccccc2NC1=O (stereo not given),86.5,91.5% (inactive),86.5% (inactive),104% (inactive),93.4% (inactive),-7.03% (inactive),100,93.4,-4.53% (inactive),2.95% (inactive)
COc1cc2[nH]c(=O)c(C(=O)NCCCN3CCCCC3)c(O)c2cc1OC,99.5,99% (inactive),99.5% (inactive),99.5% (inactive),98.7% (inactive),7.58% (inactive),91.1,98.7,-6.35% (inactive),1.11% (inactive)
CCSc1cc(C2C(C(=O)OC)=C(C)NC3=C2C(=O)CCC3)c(C)o1 (stereo not given),79,90% (inactive),79% (inactive),109% (inactive),84.5% (inactive),5.68% (inactive),78.8,84.5,-6.8% (inactive),3.93% (inactive)
Cc1ccc(S(=O)(=O)N(CC(=O)NCc2ccco2)Cc2ccccc2F)cc1,92,108% (inactive),92% (inactive),104% (inactive),107% (inactive),21.3% (inactive),85.5,107,-2.67% (inactive),-5.97% (inactive)

# Reference: PubChem BioAssay
